Measured values published in PMC7571300 (ACS Pharmacology & Translational Science, 2020).
Where two headings read alike, the source gives them in different places.

Assays:
EV-A71 2A^pro [1] = molecular target: T1, EV-A71 2A^pro (Enterovirus A71, UniProt B9VUU3); assay: FRET-based enzymatic assay; type: biochemical
T1 sequence (B9VUU3 863-1012): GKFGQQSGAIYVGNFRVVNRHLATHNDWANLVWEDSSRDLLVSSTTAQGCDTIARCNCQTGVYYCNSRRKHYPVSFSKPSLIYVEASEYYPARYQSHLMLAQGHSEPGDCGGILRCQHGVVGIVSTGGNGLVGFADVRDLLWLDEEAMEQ

EV-A71 3C^pro [2] = molecular target: T2, EV-A71 3C^pro (Enterovirus A71, UniProt B9VUU3); assay: FRET-based enzymatic assay; type: biochemical
EV-D68 2A^pro [3] = molecular target: T3, EV-D68 2A^pro (Enterovirus D68, UniProt A0A097BW19); assay: FRET-based enzymatic assay; type: biochemical
T3 sequence (A0A097BW19 863-1009): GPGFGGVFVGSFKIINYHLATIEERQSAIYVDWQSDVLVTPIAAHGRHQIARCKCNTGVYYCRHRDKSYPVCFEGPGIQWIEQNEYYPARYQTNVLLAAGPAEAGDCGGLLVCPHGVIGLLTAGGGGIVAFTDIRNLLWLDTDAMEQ

EV-D68 3C^pro [4] = molecular target: T4, EV-D68 3C^pro (Enterovirus D68, UniProt A0A097BW19); assay: biochemical
T4 sequence (A0A097BW19 1550-1732): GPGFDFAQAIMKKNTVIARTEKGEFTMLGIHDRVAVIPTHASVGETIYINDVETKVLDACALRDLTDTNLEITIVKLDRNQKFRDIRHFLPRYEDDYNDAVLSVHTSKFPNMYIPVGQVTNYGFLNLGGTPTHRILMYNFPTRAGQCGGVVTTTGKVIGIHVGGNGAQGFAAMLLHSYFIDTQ

SARS-CoV-2 M^pro [5] = molecular target: T5, SARS-CoV-2 M^pro (Severe acute respiratory syndrome coronavirus 2, UniProt P0DTD1); assay: Thermal shift binding assay; settings: for Tm change, SARS-CoV-2 M^pro: 4 mM DTT, 40 μM compound (shikonin 10 μM), 3 μM protease
SARS-CoV-2 PL^pro = SARS-CoV-2 PL^pro (Severe acute respiratory syndrome coronavirus 2, UniProt P0DTD1); assay: Thermal shift binding assay; settings: 4 mM DTT; 40 μM compound (shikonin 10 μM); 3 μM protease
Summary of the method: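 SARS-CoV-2 PLpro (ORF1ab 1564–1876, strain WIV04) was expressed from pET28b(+) in BL21(DE3) (0.5 mM IPTG, 18 °C, 24 h), Ni-NTA purified and eluted with 300 mM imidazole. Protein (3 μM) in 50 mM HEPES pH 7.5, 0.01% Triton X-100, with or without 4 mM DTT, sat with test compound or DMSO for 30 min at 30 °C. SYPRO orange (1×) was added and a 20–90 °C ramp at 0.05 °C/s applied. Tm was from a Boltzmann fit.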

EV-A71 2A^pro [6] = molecular target: T1, EV-A71 2A^pro; assay: Thermal shift binding assay; settings: 4 mM DTT; 40 μM compound (shikonin 10 μM); 3 μM protease
Summary of the method: (§1)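 Codon-optimised 2Apro was expressed in E. coli from pET28b(+), from EV-A71/7D3 or EV-D68 US/KY/14–18953. Protease (3 μM) in 50 mM Tris pH 7.0, 150 mM NaCl, 10% glycerol, with or without 4 mM DTT, was preincubated with test compound or DMSO at 30 °C for 30 min. SYPRO orange (1×) was then added and fluorescence followed over 20–90 °C at 0.05 °C/s. Tm was taken as the transition mid log (Boltzmann model).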

EV-A71 3C^pro [7] = molecular target: T2, EV-A71 3C^pro; assay: Thermal shift binding assay; settings: 4 mM DTT; 40 μM compound (shikonin 10 μM); 3 μM protease
Summary of the method: (§2)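 3Cpro (EV-A71/7D3 or EV-D68 US/KY/14–18953; codon-optimised, pET28b(+), BL21(DE3), 0.5 mM IPTG at 18 °C for 24 h, Ni-NTA purified) was used at 3 μM. Buffer was 50 mM Tris pH 7.0, 150 mM NaCl, 1 mM EDTA, 10% glycerol, with or without 4 mM DTT. Protease was preincubated with test compound or DMSO (30 °C, 30 min), then SYPRO orange (1×) added and a 20–90 °C ramp (0.05 °C/s) run. Tm came from a Boltzmann fit.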

EV-D68 2A^pro [8] = molecular target: T3, EV-D68 2A^pro; assay: Thermal shift binding assay; settings: 4 mM DTT; 40 μM compound (shikonin 10 μM); 3 μM protease
Summary of the method: as §1

EV-D68 3C^pro [9] = molecular target: T4, EV-D68 3C^pro; assay: Thermal shift binding assay; settings: for Tm change, EV-D68 3C^pro: 4 mM DTT, 40 μM compound (shikonin 10 μM), 3 μM protease
Summary of the method: as §2

SARS-CoV-2 M^pro [10] = molecular target: T5, SARS-CoV-2 M^pro; type: binding
in vitro = settings: human, CC50 (EV-A71 CPE assay conditions), RD cells, no virus, 37 °C, no MgCl2
SARS-CoV-2 = settings: at 10 μM; cited from earlier work
[11] = EV-A71 2A^pro IC50, with 4 mM DTT
[12] = EV-A71 3C^pro IC50, with 4 mM DTT
[13] = EV-D68 2A^pro IC50, with 4 mM DTT
[14] = EV-D68 3C^pro IC50, with 4 mM DTT

Compound	IC50 (EV-A71 2A^pro [1]; EV-A71 2A^pro IC50, no DTT)	IC50 (EV-A71 2A^pro [1]; [11])	IC50 (EV-A71 3C^pro [2]; EV-A71 3C^pro IC50, no DTT)	IC50 (EV-A71 3C^pro [2]; [12])	IC50 (EV-D68 2A^pro [3]; EV-D68 2A^pro IC50, no DTT)	IC50 (EV-D68 2A^pro [3]; [13])	IC50 (EV-D68 3C^pro [4]; EV-D68 3C^pro IC50, no DTT)	IC50 (EV-D68 3C^pro [4]; [14])	Tm change, SARS-CoV-2 M^pro (SARS-CoV-2 M^pro [5])	Tm change, SARS-CoV-2 PL^pro (SARS-CoV-2 PL^pro)	Tm change, EV-A71 2A^pro (EV-A71 2A^pro [6])	Tm change, EV-A71 3C^pro (EV-A71 3C^pro [7])	Tm change, EV-D68 2A^pro (EV-D68 2A^pro [8])	Tm change, EV-D68 3C^pro (EV-D68 3C^pro [9])	Ligand binding to M^pro dimer (SARS-CoV-2 M^pro [10]; with 4 mM DTT, 10-40 μM drug)	Ligands bound per M^pro dimer (SARS-CoV-2 M^pro [10]; without DTT, 10-40 μM drug)	CC50 (in vitro)	Reduction of viral replication, viral titer reduction assay (SARS-CoV-2)	also measured
CC(C)=CC[C@@H](O)C1=CC(=O)c2c(O)ccc(O)c2C1=O [shikonin]	36 ± 20.5 µM	> 60 µM	0.5 ± 0.2 µM	> 60 µM	37 ± 14.2 µM	> 60 µM	1.2 ± 0.7 µM	> 60 µM	no Tm change	no Tm change	no Tm change	no Tm change	no Tm change	no Tm change	completely disrupted	up to four ligands per dimer	0.8 µM		
CCCCCCNC(=O)n1cc(F)c(=O)[nH]c1=O [carmofur]	12.9 ± 4.5 µM	> 60 µM	0.4 ± 0.2 µM	> 60 µM	6.4 ± 1.3 µM	> 60 µM	0.3 µM	> 60 µM	no Tm change	no Tm change	no Tm change	no Tm change	no Tm change	no Tm change	moderate binding	up to three ligands per dimer	47.2 µM	no significant antiviral effect	Tm increase, SARS-CoV-2 M^pro (SARS-CoV-2 M^pro [5]; absence of DTT, 40 μM compound): 4.76 °C; Tm increase, EV-D68 3C^pro (EV-D68 3C^pro [9]; absence of DTT, 40 μM compound): 0.87 °C
O=c1sn(-c2cccc3ccccc23)c(=O)n1Cc1ccccc1 [tideglusib]	3.4 ± 2.9 µM	> 60 µM	1.2 ± 0.1 µM	> 60 µM	1.3 ± 0.7 µM	> 60 µM	0.6 ± 0.3 µM	> 60 µM	no Tm change	no Tm change	no Tm change	no Tm change	no Tm change	no Tm change	did not bind	did not bind	16.6 µM	no significant antiviral effect	
CCN(CC)C(=S)SSC(=S)N(CC)CC [disulfiram]	11.8 ± 2.1 µM	> 60 µM	1 ± 0.6 µM	> 60 µM	3.5 ± 0.5 µM	> 60 µM	0.6 ± 0.1 µM	> 60 µM	no Tm change	no Tm change	no Tm change	no Tm change	no Tm change	no Tm change	completely disrupted	up to three	8.3 µM	~30%	
O=c1c2ccccc2[se]n1-c1ccccc1 [ebselen]	5.9 ± 1.1 µM	> 60 µM	1.2 ± 0.7 µM	> 60 µM	3.6 ± 1 µM	> 60 µM	0.1 µM	> 60 µM	no Tm change	no Tm change	no Tm change	no Tm change	no Tm change	no Tm change			17 µM		Ligand binding to M^pro dimer (SARS-CoV-2 M^pro [10]): completely disrupted; Ligands bound per M^pro dimer (SARS-CoV-2 M^pro [10]): four
CCC[C@H](NC(=O)[C@@H]1[C@H]2CCC[C@H]2CN1C(=O)[C@@H](NC(=O)[C@@H](NC(=O)c1cnccn1)C1CCCCC1)C(C)(C)C)C(=O)C(=O)NC1CC1 [telaprevir]	1.8 ± 0.9 µM	1.3 µM			0.1 µM						increased the Tm		increased the Tm						
